{"data": "Experimental data gathered from unrelated publications", "target": "Tyrosine-protein kinase Mer (MERTK, Homo sapiens, UniProt Q12866)", "One construct used (Q12866 21-999)": "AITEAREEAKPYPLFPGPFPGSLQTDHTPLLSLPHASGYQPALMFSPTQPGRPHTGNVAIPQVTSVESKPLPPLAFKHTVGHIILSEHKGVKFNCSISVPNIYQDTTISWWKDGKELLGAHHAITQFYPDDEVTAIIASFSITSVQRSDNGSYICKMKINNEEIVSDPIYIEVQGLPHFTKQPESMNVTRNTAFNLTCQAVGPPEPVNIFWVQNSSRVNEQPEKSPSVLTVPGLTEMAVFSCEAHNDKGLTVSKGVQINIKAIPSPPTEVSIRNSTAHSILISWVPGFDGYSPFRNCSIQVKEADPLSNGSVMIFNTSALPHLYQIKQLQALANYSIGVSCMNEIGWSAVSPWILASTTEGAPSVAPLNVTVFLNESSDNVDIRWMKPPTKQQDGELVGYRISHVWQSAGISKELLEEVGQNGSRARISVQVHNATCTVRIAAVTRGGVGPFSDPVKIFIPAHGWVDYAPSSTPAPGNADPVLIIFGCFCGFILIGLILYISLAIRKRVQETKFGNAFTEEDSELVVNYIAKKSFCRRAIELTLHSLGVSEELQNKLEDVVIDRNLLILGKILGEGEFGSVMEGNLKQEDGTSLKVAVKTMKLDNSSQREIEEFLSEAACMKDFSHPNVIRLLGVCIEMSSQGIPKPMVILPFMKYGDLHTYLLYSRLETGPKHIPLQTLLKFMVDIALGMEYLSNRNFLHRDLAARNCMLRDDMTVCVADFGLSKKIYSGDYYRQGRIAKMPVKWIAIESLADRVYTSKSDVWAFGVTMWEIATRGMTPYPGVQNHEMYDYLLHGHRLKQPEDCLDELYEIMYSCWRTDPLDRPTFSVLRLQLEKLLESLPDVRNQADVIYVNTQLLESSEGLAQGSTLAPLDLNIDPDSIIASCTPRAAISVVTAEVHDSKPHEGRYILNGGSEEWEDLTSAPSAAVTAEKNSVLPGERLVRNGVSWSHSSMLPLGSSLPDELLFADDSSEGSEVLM", "note": "Compare with care: the assays were run in different laboratories."}
{"SMILES": "Cc1nccc(COC(=O)N2C[C@@H]3[C@@H](CNC(=O)c4ccc5[nH]nnc5c4)[C@@H]3C2)n1", "effect on": "cell-free assay", "technique": "competition with immobilised ligand", "tested at": "1 µM", "quantity": "remaining binding", "value": "100%"}
{"SMILES": "Cn1c2c(Cl)c(Cl)ccc2c2cc[nH]c(=O)c21", "effect on": "thermal stability", "technique": "DSF", "tested at": "10 µM", "quantity": "ΔTm", "value": "1.3 °C"}
{"SMILES": "CC/C(=N\\NC(=O)NCc1cccc(O)c1)c1ccc(O)c(C)c1O", "effect on": "enzyme activity", "action": "inhibitor", "tested at": "0.1 µM", "quantity": "inhibition", "value": "5%"}
{"SMILES": "CNC(=O)Nc1ccc2c(c1)[C@@]1(CC2)OC(=O)N(CC(=O)N(Cc2ccc(F)cc2)[C@@H](C)C(F)(F)F)C1=O", "effect on": "cell-free assay", "technique": "competition with immobilised ligand", "tested at": "1 µM", "quantity": "remaining binding", "value": "100%"}
{"SMILES": "CCN1CCC2(CC1)NC(=O)c1c(c3ccc(Cl)c(Cl)c3n1C)C2C#N (racemic)", "effect on": "thermal stability", "technique": "DSF", "tested at": "10 µM", "quantity": "ΔTm", "value": "1 °C"}
{"SMILES": "CNC(=O)c1cc(Oc2ccc(NC(=O)Nc3ccc(Cl)c(C(F)(F)F)c3)cc2)ccn1", "effect on": "enzyme activity", "action": "inhibitor", "tested at": "0.3 µM", "quantity": "inhibition", "value": "26%"}
{"SMILES": "CNC(=O)c1cc2c(Oc3ccc(NC(=O)C4(C(=O)Nc5ccc(F)cc5)CC4)cc3)ccnc2cc1OC", "effect on": "enzyme activity", "action": "inhibitor", "technique": "radiometric", "tested at": "1 µM", "quantity": "inhibition", "value": "99%"}
{"SMILES": "CCCOc1ccc([C@H]2[C@H](C(=O)O)[C@@H](c3ccc4c(c3)OCO4)CN2CC(=O)Nc2c(CC)cccc2CC)cc1", "effect on": "cell-free assay", "technique": "competition with immobilised ligand", "tested at": "1 µM", "quantity": "remaining binding", "value": "87%"}
{"SMILES": "CC1(C)NC(=O)c2[nH]c3c(Cl)c(Cl)ccc3c2C1C#N (centres unmarked)", "effect on": "thermal stability", "technique": "DSF", "tested at": "10 µM", "quantity": "ΔTm", "value": "-1.1 °C"}
{"SMILES": "CCN(CC)CCNC(=O)c1c(C)[nH]c(/C=C2\\C(=O)Nc3ccc(F)cc32)c1C", "effect on": "enzyme activity", "action": "inhibitor", "tested at": "10 µM", "quantity": "inhibition", "value": "98%"}
{"SMILES": "O=C(Nc1cnn(-c2csc(C(=O)NC3COC3)c2)c1)Nc1c(F)cccc1Cl", "effect on": "enzyme activity", "action": "inhibitor", "tested at": "5 µM", "quantity": "remaining activity", "value": "77.1%"}
{"SMILES": "Cc1ccc(C(=O)NCc2ccsc2)cc1C#Cc1cn(C(C)C)c2ncnc(N)c12", "effect on": "enzyme activity", "action": "inhibitor", "tested at": "1 µM", "quantity": "activity vs control", "value": "71%"}
{"SMILES": "CNCc1ccccc1-c1csc([C@@H](C)Nc2nc(C)nc3cc(OC)c(OC)cc23)c1", "effect on": "cell-free assay", "technique": "competition with immobilised ligand", "tested at": "1 µM", "quantity": "remaining binding", "value": "61%"}
{"SMILES": "Cc1cnc(NC2CCOCC2)nc1-n1cnc(C(=O)NC(CN)c2cc(F)cc(Cl)c2)c1 (centres unmarked)", "effect on": "enzyme activity", "action": "inhibitor", "technique": "radiometric", "tested at": "1 µM", "quantity": "remaining activity", "value": "96%"}
{"SMILES": "Cn1c2c(c3ccccc31)C(C#N)C(C)(C)NC2=O (centres unmarked)", "effect on": "thermal stability", "technique": "DSF", "tested at": "10 µM", "quantity": "ΔTm", "value": "0.8 °C"}
{"SMILES": "CC(C)(O)c1cncc(-c2nc3ccc(F)cc3n2C2CC2)c1", "effect on": "cell-free assay", "technique": "competition with immobilised ligand", "tested at": "1 µM", "quantity": "remaining binding", "value": "96%"}
{"SMILES": "O=C1NC(=O)c2cc(Nc3ccc(F)cc3)c(Nc3ccc(F)cc3)cc21", "effect on": "cell-free assay", "tested at": "0.5 µM", "quantity": "remaining signal", "value": "97.4%"}
{"SMILES": "C[C@@H]1CN(c2cc(-c3n[nH]c4ccc(OC5(C)CC5)cc34)ncn2)C[C@H](C)O1", "effect on": "cell-free assay", "technique": "competition with immobilised ligand", "tested at": "0.1 µM", "quantity": "remaining binding", "value": "97%"}
{"SMILES": "CCN(CC)c1ccc(C2=NNC(=O)CC2C)cc1[N+](=O)[O-] (centres unmarked)", "effect on": "enzyme activity", "action": "inhibitor", "tested at": "10 µM", "quantity": "remaining activity", "value": "97%"}
{"SMILES": "CN1CC(Oc2cnc(C#N)cc2-c2ccn3nc(NC(=O)C4CC4)cc3c2)C1", "effect on": "enzyme activity", "action": "inhibitor", "tested at": "1 µM", "quantity": "inhibition", "value": "0%"}
